Assay outcomes from PubChem BioAssay.
This is a sample that favours compounds with a hit; in the whole collection about 5.9% have one here.
Measles CPE: compounds protecting cells from measles virus cytopathic effect, primary screen, measles RdRp inhibitor project, single point, MLSMR library, absorbance. Measles virus-infected cells, CPE protection. protection (pct of control), % at 4 µM. 1.5% of 140,000 active; in the data active = protection mostly above about 24%, no sharp cut-off; inactive = mostly below about 26%
Cav32 inh: Cav3.2 calcium influx blockers – cell-based, Fluo-4 calcium fluorescence, FDSS, MLSMR library, primary screen | Voltage-dependent T-type calcium channel subunit alpha-1H (Homo sapiens), O95180 | Cav3.2-expressing cells; stronger effect = lower value | B-score at 10 µM | 4% of 100,000 active | AID 449739, 2010;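 active = single-dose well whose peak fluorescence ratio is a statistical outlier from its plate by either plate-standardised score or position-corrected B-score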
Pyk2 oligo antag: antagonists of Pyk2 self-association, primary screen, Q293 cells, FERM NanoBiT luminescence, HTS; Protein-tyrosine kinase 2-beta (Homo sapiens), Q14289; stronger effect = lower value; z-score (the deposit names both 25 µM and 10 µM); 0.83% of 99,000 active;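 active = Z-score of -3 or lower, scaled per plate to the spread of control and sample wells; inactive = z-score above -3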;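 note: negative z-score means lost luminescence so less FERM oligomerization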
Phagocyt inh: inhibitors of macrophage phagocytosis, primary screen, imaging, J774A.1 cells, IgG beads; J774A.1 macrophage IgG-bead phagocytosis; inhibition, % at 5 µM; 0.07% of 110,000 active; AID 1029, 2008;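 active = inhibition above the mean of the plate negative controls plus 5 SD, cut at about 13% in these data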;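 note: phagocytic index as fraction of beads internalized from green versus red external bead signal; plate controls were DMSO negative control for no effect and cytochalasin-D positive control for full effect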
HIV Rev-RRE inh: HIV-1 Rev-RRE binding inhibitors, primary screen, biochemical, FRET, protein-RNA interaction; Rev peptide-RRE RNA binding; P05866; 0.79% of 97,000 active; inhibition, % at 8 µM; AID 704, 2007;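 active = inhibition above the screen-wide mean plus 3 SD, cut at about 35% in these data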;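 note: 0% = median DMSO wells and 100% = median Neomycin B control wells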
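Test system – labelled RRE RNA duplex and labelled Rev peptide · Signal – fluorescein-to-Cy5 FRET, 480 nm excitation · Evaluation – % inhibition of FRET ratio versus controls · Benchmarks – DMSO low control, neomycin B high control · Incubation – 5 min RNA-compound premix plus 15 min binding step, 25 °C · Medium – HEPES pH 7.5 salt buffer with EDTA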
DAT uptake mod: changed hDAT dopamine uptake under cocaine IC80, either direction, primary screen, cocaine antagonist project, cell-based, LLC-PK1 hDAT, [14C]-dopamine uptake, MLSMR. 1.3% of 110,000 active. B-score at 10 µM. Sodium-dependent dopamine transporter (Homo sapiens), Q01959. LLC-PK1 hDAT cells, [14C]-dopamine uptake with cocaine IC80; actives deviate in either direction;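 active = Z score or B-score, a plate-position-corrected score, falls beyond the plate's 99.7% confidence bounds, in either direction; inactive = both scores lie inside the 99.7% bounds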;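 note: scored against the spread of the other compound wells on the same plate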
* = called active by the depositor; . = no result shown; [ ] = dose if it differs, or a comment.

SMILES	Measles CPE	Cav32 inh	Pyk2 oligo antag	Phagocyt inh	HIV Rev-RRE inh	DAT uptake mod
CC1(C)CC(CC(=O)Nc2nccs2)(c2ccccc2)CCO1 (stereo not given)	17.5	.	.	.	.	.
O=C(/C=C/c1ccccc1)/C=C/c1ccccc1	6.0	.	.	-2.3	.	.
Fc1cccc2sc(Nc3nnc(-c4ccccc4)o3)nc12	4.0	-5.04*	-1.33	.	0.8	0.0371
O=C(c1cccs1)N(Cc1ccco1)c1nc(-c2ccc(F)cc2)cs1	19.2	-0.922	-2.34	.	6.7	-0.287
CC(CC(=O)Nc1ccc(Cl)c([N+](=O)[O-])c1)c1ccccc1 (stereo not given)	4.8	-8.7*	-1.72	-1.7	3.3	-0.636
COc1ccc(C(=O)C(OC(=O)CNC(=O)c2ccco2)c2ccccc2)cc1 (stereo not given)	53.1*	-2.61	0.61	.	5.8	0.442
N/C(Cc1ccc(Cl)cc1)=N\OC(=O)C1CCCCC1	4.1	.	-0.37	-0.4	.	.
CN1CCN(c2ccc(Cl)cc2NC(=O)c2cccc(S(=O)(=O)N(C)C)c2)CC1	12.9	2.6	-0.02	1.9	11.9	0.26
CC1=C(C(=O)OCc2ccc3c(c2)OCO3)C(c2ccccc2)NC(=O)N1 (stereo not given)	3.7	-3.61	-3.4*	0.4	4.1	0.238
Cc1ccc(S(=O)(=O)N(C)CC(O)Cn2c3ccccc3c3ccccc32)cc1 (stereo not given)	38.8*	-0.411	0.51	-0.4	5.8	-0.0052
O=C(Nc1ccc2c(c1)OCO2)N1CCN(c2ncc(C(F)(F)F)cc2Cl)CC1	18.7	-6.62*	-0.68	0.8	13.4	-0.224
O=C(CCSc1nc(-c2ccc3c(c2)OCO3)cc(C(F)(F)F)n1)NCc1ccccc1	5.7	-1.05	-0.32	.	9.2	1.82
Cc1c(C(=O)NCCN2CCOCC2)oc2ccc(S(=O)(=O)N3CCCCCC3)cc12	6.5	1.2	-0.24	0.2	.	2.04*
CC(C)N(Cc1nc(-c2ccccc2)no1)C(=O)CSc1ccccc1	8.8	-4.24*	0.57	-0.1	6.5	0.217
Cc1cccc(-c2noc(CCC(=O)NCc3ccccc3)n2)c1	8.5	-3.13	1.87	0.8	4.9	0.0415
COc1ccc(S(=O)(=O)N2CCCCC2)cc1NS(=O)(=O)c1cc(Cl)ccc1Cl	13.0	.	.	-4.5	.	.
CO/N=C/C(C#N)c1ncc(C(F)(F)F)cc1Cl (stereo not given)	14.6	-2.55	0.82	.	2.9	-2.49*
CC(C)N(Cc1nc(-c2ccccc2)no1)C(=O)C(C)(C)C	7.8	-1.3	0.5	-0.1	10.3	0.0208
CCC(C)(C)n1nnnc1C(c1ccc(OC)c(OC)c1)N1CCN(c2ccc(OC)cc2)CC1 (stereo not given)	59.2*	0.394	-0.81	-0.8	-5.8	-0.182
C=CCc1c(C)nc(SC)nc1Nc1ccccc1	5.5	-4*	-0.66	.	3.6	0.809
COc1ccc(C(O)c2nccn2Cc2ccccc2)cc1 (stereo not given)	3.2	1.13	0.18	.	0.1	-0.139
N#CC1=C(N)SC(N)=C(C#N)C1c1ccnc2ccccc12	8.9	0.555	-0.35	-2.4	59.5*	-0.207
COc1cccc(CNc2cc(CSc3ccc(Cl)cc3)nc(C)n2)c1	2.5	-8.23*	-1.59	-1.2	12.4	0.593
CS(=O)(=O)Nc1ccc(C(=O)N2CCN(c3ccccc3)CC2)cc1	42.2*	0.376	-0.08	-2.4	7.9	-0.479
COc1ccc(Oc2ccc(/C=C/C(=O)c3cccc(OC)c3)cc2[N+](=O)[O-])cc1	11.0	.	.	-3.1	.	.
SMILES	Measles CPE	Cav32 inh	Pyk2 oligo antag	Phagocyt inh	HIV Rev-RRE inh	DAT uptake mod
CCCN(CCC)C(=O)Cc1coc2ccc3ccccc3c12	12.2	-6.34*	-2.33	-0.4	12.6	-0.245
Cc1ccc(C)c(N2CCN(C(=O)CC3Sc4ccccc4NC3=O)CC2)c1 (stereo not given)	11.6	-6.88*	.	.	3.0	3.38*
CCN(CC)S(=O)(=O)c1cccc(C(=O)N[C@H](C(=O)OCC(N)=O)C(C)C)c1	18.3	0.395	0.6	.	9.9	0.301
Cn1cnnc1SCC(=O)Nc1sc2c(c1C#N)CCCCC2	32.1*	-1.09	0.49	.	16.8	0.192
CCOC(=O)CN(C(=O)CSc1nnc(-c2ccc(OC)c(OC)c2)o1)c1ccccc1	1.8	1.11	-0.97	-0.7	2.9	0.135
O=C(O)CSc1nnc(-c2cccs2)n1-c1ccc(Cl)cc1	11.1	0.779	0.57	-2.1	6.3	0.584
Cc1cccc(N(C)C(=O)c2cc3cc4ccc(C)cc4nc3o2)c1	1.4	-5.1*	-1.57	-0.6	6.8	-0.783
Cc1c(N=Cc2c(O)n(C3CCCCC3)c(=O)[nH]c2=O)c(=O)n(-c2ccccc2)n1C	1.7	1.29	0.29	-0.3	8.3	-0.414
CCn1cc(/C=N\NC(=O)c2ccc(F)cc2)cn1	28.7*	.	.	-1.2	.	.
Cc1ccc(-n2c(Cc3cccn3C)nnc2SCC(=O)Nc2ccc3c(c2)OCO3)cc1	20.5	-3.91*	0.19	0.0	3.5	0.0459
CC(NC(=O)CN1CCC(C(N)=O)CC1)c1ccccc1 (stereo not given)	4.7	.	-0.4	1.9	4.8	-8.07*
Nc1nonc1C(=O)NCCNS(=O)(=O)c1ccc(F)cc1	8.6	.	.	-8.5	.	.
CCN1/C(=C(\O)c2ccccc2)C(=O)c2ccccc2S1(=O)=O	18.7	-3.84*	-0.35	8.6	5.6	-0.409
Cc1cccc(NC(=S)NNC(=O)Cc2ccccc2)c1	3.4	.	0.94	-11.9	.	.
CC1(C)CC(CC(=O)O)(c2ccc(F)cc2)CCO1 (stereo not given)	7.8	-0.108	.	.	8.3	-0.538
O=C(N1CCOCC1)N1CCC(NC(=O)C23CC4CC(CC(C4)C2)C3)CC1	17.0	-0.466	0.08	.	4.0	0.0418
Cc1ccc(C(=O)OC2OC(=O)C(Cl)=C2N2CCOCC2)cc1 (stereo not given)	12.6	.	.	-10.4	.	.
Cc1oc(-c2ccccc2)nc1Cn1cccc1C1=NC(c2ccccc2)CO1 (stereo not given)	8.9	-5.64*	0.19	.	15.0	-0.441
COc1ccc(C(=O)Nc2ccc(N3CCN(C(=O)C(C)C)CC3)cc2)cc1[N+](=O)[O-]	4.4	.	.	-3.5	.	.
